Source: ChEMBL document CHEMBL4513216, “Probing the Open Global Health Chemical Diversity Library for Multistage-Active Starting Points for Next-Generation Antimalarials” (ACS Infect Dis, 2020)

Assay: Toxicity liver stage against HepG2, at 10uM
Assay type: cell-based
Set-up: test concentration 10 uM, cell line HepG2-A16-CD81EGFP
Details: human, HepG2-A16-CD81EGFP cells; read-out: INHIBITION
How it was run: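 Uninfected HepG2-A16-CD81EGFP cells, 3 × 10^3 per well, 1536-well, plated on prespotted compound at 10 μM final, parasite-free screening media added to match infected plates; puromycin 10 μM positive, DMSO 0.5% negative; run in parallel with 48 h PbLuc assay at 37 °C, 5% CO2; viability by CellTiter-Glo luminescence, normalized to controls.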

Structure (SMILES)	cytotoxicity at 10 µM
N#Cc1ccccc1CN1CCc2sccc2C1	-0.572%
CSC(C)(C)CNC(=O)NC(c1nnc2n1CCC2)C(C)C (configuration not stated)	-19.9%
Cc1noc(C)c1C(=O)N1Cc2ncn(C)c2C(COCC(C)C)C1 (configuration not stated)	-105%
CC(C)c1nc(C2CCCN(C(=O)CCn3ccnc3)C2)no1 (configuration not stated)	-10.8%
N#Cc1ccc(CN2CCCN(CCCn3cncn3)CC2)cc1	-2.89%
CCCn1cnc(S(=O)(=O)Nc2cccnc2-n2cccn2)c1	15.4%
CC(C)Nc1nc2c(cc1C(=O)NCC1CC1)CCN(C)CC2	-5.72%
O=C(Nc1nc2c(s1)CN(S(=O)(=O)C1CC1)CC2)c1ccc(Cl)s1	21.3%
NC(=O)CN1CCCN(C(=O)CCOc2ccccc2Cl)CC1	-6.73%
Cc1ccc(CN2C(=O)OCC2CO)c2ccccc12 (configuration not stated)	-5.21%
CN(C)S(=O)(=O)N1CCCC(C)(c2ncc(C(N)=O)s2)C1 (configuration not stated)	-2.36%
CC(=O)NCC1CCN(C(=O)c2csc(-c3ccc(C)cc3C)n2)CC1	-10.8%
COc1cc(C)c(NC(=O)NCCn2cccc2)cc1OC	0.414%
COCc1nc(C(=O)N2CCCCC2Cn2cccn2)cs1 (configuration not stated)	-19.1%
COc1cccc(CN2CCN3C(=O)NC[C@H]3C2)n1	-1.45%
CCO[C@@H]1C[C@H]2CN(Cc3ccc(C)o3)CCN2C1	-149%
Cn1cc(CN(C(=O)c2ccc(O)c(Cl)c2)C2CC2)cn1	5.17%
CCOc1cccc(C(=O)NCCC(=O)Nc2ccncc2)c1	2.37%
O=C(CN1CCN(CC(O)C2CC2)CC1)NCc1ccccc1Cl (configuration not stated)	5.23%
CC(NC1(CNC(=O)CC(C)(C)C)CCOCC1)c1ccccc1 (configuration not stated)	8.57%
Cc1nc(N2CCN(c3ccccc3)CC2)c2c(n1)c(C)nn2C	7.8%
CCCN(CC1COc2ccccc2O1)C(=O)CCn1cncn1 (configuration not stated)	-0.627%
CN(CCO)CC1COCCN1C(=O)CCC1CCCC1 (configuration not stated)	-9.83%

Structure (SMILES)	cytotoxicity at 10 µM
Cc1ccc(CN2CCC3(CC2)CCN(C(=O)c2cccnc2)C3)o1	-93.3%
Cn1cc(CN2C[C@H]3CN(c4cncnc4)C(=O)[C@H]3C2)cn1	-0.0682%
COc1ccc(CN2CCN(c3ncc(Cl)cn3)CC2)cc1	-4.86%
O=C(CO)N1CCC(CCc2ccnc(Nc3cnccn3)c2)CC1	-0.459%
CNC(=O)C(C)(C)N1CCC[C@H]1C(=O)NCC(C)C	1.55%
CCOCCC(=O)Nc1cccc(Oc2ccccn2)c1	8.32%
O=C(c1cccs1)N1CC[C@@H]2CN(C3CCOCC3)CCO[C@@H]2C1	-110%
N#CCSCC(=O)NCC1CCCCC1	8.32%
COC[C@H]1CC[C@H]2[C@H](CCN2S(=O)(=O)Cc2ccccc2)O1	8.25%
CC(C)n1cc(N2CC(C(=O)N3CCCC3)CC2=O)cn1 (configuration not stated)	3.79%
Cc1n[nH]c2c1C(c1ccc(Cl)cc1)SCC(=O)N2 (configuration not stated)	19.2%
Cn1cccc1C(O)CNC(=O)c1cccc(Cl)c1 (configuration not stated)	-1.94%
Cc1nc(CN2CCCN(CCCc3ccccc3)CC2)no1	11.3%
CCC(OC)C(=O)NCc1cc2n(n1)CCCN(C1CCCCC1)C2 (configuration not stated)	5.3%
Cc1cc(C)n(CC(=O)N2CCC(c3nc(C)no3)CC2)n1	1.2%
O=C(NCCC1=CCCCC1)C1CCCN(c2ccc3nncn3n2)C1 (configuration not stated)	4.01%
O=C(NCCc1cccs1)N1CCCC1CCCO (configuration not stated)	5.82%
FC(F)(F)c1nc(C2CCCNC2)no1 (configuration not stated)	5.25%
Cc1ncsc1CCN(C)C(=O)CN1CC2(CCNCC2)OC1=O	-7.33%
COCC(=O)N1CCC2(COCc3c(C)nc(N(C)C)nc32)C1 (configuration not stated)	9.09%
Cc1ccc(CN2CCn3cc(CN(C)Cc4ccco4)nc3C2)o1	-1.09%
CC(Cn1cccn1)NC(=O)Nc1cccnc1 (configuration not stated)	-2.9%
Cc1nn(C)cc1C1SCC(=O)Nc2c1c(O)nn2C(C)C (configuration not stated)	1.04%

Structure (SMILES)	cytotoxicity at 10 µM
CNS(=O)(=O)Cc1ccccc1CNc1ccc(C#N)cn1	-6.45%
CCCC(=O)N1CC[C@@H]2[C@H](CC1)N(Cc1cccc(C)n1)CCS2(=O)=O	-2.88%
CC(C)N1CCC(Cc2cncc(-c3cc(F)ccc3C(=O)O)n2)C1 (configuration not stated)	-6.88%
CC(C)NC(=O)C1CCN(C(C)C(=O)N2CCc3sccc3C2)CC1 (configuration not stated)	5.52%
CCOCC1CN(S(=O)(=O)N(C)C)Cc2cnn(CC)c21 (configuration not stated)	2.26%
Cc1cc(C(F)(F)F)nc(C2COCCN2S(C)(=O)=O)n1 (configuration not stated)	-2.6%
Cc1cc(C)c(C(=O)N[C@H](C(N)=O)c2ccccc2)c(=O)[nH]1	-2.06%
Cc1ncsc1CCN(C)C(=O)c1c(O)cccc1O	0.417%
CCN(CC)C(=O)CN(C)C(=O)c1ccc(-c2ccsc2)nc1C	18.1%
Cc1nccn1CCCN1CCCC(c2nccn2C)C1 (configuration not stated)	-10.3%
O=C(C1SCCc2sccc21)N1CC(O)C1 (configuration not stated)	9.22%
O=C1CC2(CCCC2)CN1CCOc1ccc(F)cc1	1.05%
CC(C)COc1ccccc1CN(C)C(=O)c1cc(=O)[nH]c(=O)[nH]1	2.05%
Cc1nc(Nc2nnc(C)s2)cc(C2CCCN2C)n1 (configuration not stated)	8.67%
CCn1nnnc1-c1cccc(NC(=O)CCc2cnn(C)c2)c1	-6.19%
CCN1CCN(Cc2nc(Cc3ccccc3)n[nH]2)CC1	-9.34%
CC(C)C(=O)N1CC[C@@H]2[C@H](CC1)N(Cc1cccnc1)CCS2(=O)=O	-7.77%
O=C(NC1CC1)[C@H]1C[C@@H]2CCN(CCc3ccccc3)C[C@H]2O1	6.46%
CCc1nccn1C1CCCN(C(=O)Cc2cn3ccccc3n2)C1 (configuration not stated)	-2.72%
CCNc1cc2c(nn1)CCN(C(=O)c1cccnc1N(C)C)C2	-13.4%
COCC(C)(C)NC(=O)CC(c1ccccc1)C(F)(F)F (configuration not stated)	-50.1%
O=C(CC1CCCCC1)NC1CCCCNC1=O (configuration not stated)	6.82%
Cc1ccc(C(=O)NCCS(=O)(=O)Cc2ccccc2)c(=O)[nH]1	-5.96%

Structure (SMILES)	cytotoxicity at 10 µM
N[C@H]1CN(CCOc2ccc(F)cc2)C[C@@H]1C1CC1	-1.93%
CSc1ccc(CN(CCO)Cc2nccn2C)cc1	4.98%
CC(C)c1nc2c(n1C)CCN(CC(=O)Nc1ccnn1C(C)C)C2	-1.3%
CC(C)(C(=O)NCC(=O)NCc1ccccc1)c1ccccc1F	4.63%
CS(=O)(=O)Nc1cccc(CNC(=O)CCNC(=O)c2cccs2)c1	0.466%
CN1CCc2nc(C3CCCN(S(=O)(=O)c4ccccc4)C3)ncc2C1 (configuration not stated)	2.67%
O=C(CCn1cncn1)NCC(c1ccco1)N1CCCCC1 (configuration not stated)	-2.97%
Cc1cnn(CC2CCCN2Cc2cc(=O)n3c(C)csc3n2)c1 (configuration not stated)	-2.11%
Cc1nc(C2CCCN(C(=O)c3cnn(C(C)(C)C)c3)C2)no1 (configuration not stated)	0.818%
O=C(CN(Cc1cccs1)c1ccc(F)cc1)NC1CCOCC1	13.5%
CN(C)c1nccc(N(C)C2CCCCC2)n1	-6.37%
CNC(=O)[C@H]1C[C@@H]2CN(Cc3cccnc3OC)C[C@@H]2N1C(C)C	11.5%
Cc1c(C2CCCN(C(=O)c3ccn(C)n3)C2)n2c(nc1=O)CCC2 (configuration not stated)	0.862%
COc1ccc(Cc2noc(-c3ccc(NC(C)CO)nc3)n2)cc1 (configuration not stated)	-3.06%
O=c1c(S(=O)(=O)N2CCCC2)cccn1Cc1c(F)cccc1Cl	0.814%
C=c1ncsc1=C1NC(c2cccc(CN3CCOCC3)c2)=NO1	-11.3%
CNC(=O)CCc1cccc(C2CCCN(c3cc(C)ncn3)C2)n1 (configuration not stated)	1.58%
Cc1cccc(C(=O)N2CCCSCC2CN2CCCC2)c1 (configuration not stated)	8.77%
c1cnc2nc(C3CCNCC3)[nH]c2c1	9.57%
COc1ccc(OCc2sc(C3(O)CCCNCC3)nc2C)cc1 (configuration not stated)	-3.66%
CCN(Cc1cnn(C)c1)C[C@H]1CC[C@@H](Cc2ccc(CO)cc2)O1	5.95%
COc1ccc(Cl)cc1C(=O)N1CCOC2(CNCCOC2)C1 (configuration not stated)	-9.73%
Cn1c(CCNC(=O)C2CCCN(C3CCOCC3)C2)n[nH]c1=O (configuration not stated)	2.12%

Structure (SMILES)	cytotoxicity at 10 µM
CCC(Nc1nnnn1-c1ccccc1)C(=O)NCc1cccs1 (configuration not stated)	-1.12%
N#Cc1c(F)cccc1N1CCC(NS(=O)(=O)c2cccs2)CC1	-7.39%
CN(Cc1ncnn1C)C(=O)CCn1ccc2ccccc21	1.16%
Cc1cc(NC(=O)CCN2CCCC2Cn2cncn2)no1 (configuration not stated)	4.26%
COc1ccc(C(C)N2CCC(CO)CC2)cc1Cl (configuration not stated)	-51.1%
O=S(=O)(CC1CCOCC1)NCc1ccnc(O)c1	-5.47%
Cc1nnc(NC(=O)CN2CCCC(c3ccn[nH]3)C2)s1 (configuration not stated)	-37.6%
CC(C)(C)CNC(=O)c1ccc(C(=O)O)cc1	-8.17%
CCn1cc(CN2C[C@@H]3CCCN3C[C@@H]2CCSC)c(C)n1	3.29%
CN(C)Cc1cnc2n1CCN(Cc1ccsc1)CC2	-10.4%
Cc1ccc(C(=O)N2CCC3(CCN(Cc4ccccn4)C3=O)C2)cn1 (configuration not stated)	-145%
CN(Cc1nnc(C2CC2)o1)Cc1ccccc1-c1ccccc1	4.59%
CC(C)c1cc(C(=O)N2CCCN(CCCc3ccccc3)CC2)[nH]n1	0.271%
Cc1ccc(N2N=C(C(=O)NCC3CC3)S(=O)(=O)c3cccnc32)cc1	6.72%
Cc1ccc(-c2nnc(CN3CCNC(=O)C3)o2)cc1	-1.26%
CSc1[nH]nc(NC(=O)c2cccs2)c1C#N	-1.04%
CC(C)C(=O)NCc1ccc(N(C)C)cc1	-18.1%
c1coc(-c2noc(CN3CCc4c(ncn4C4CC4)C3)n2)c1	-8.12%
COc1ncccc1C(=O)N1CC[C@H]2C[C@H](c3nnc(C)[nH]3)O[C@@H]2C1	2.4%
Cc1nc(N(C)C)ncc1C(=O)N[C@@H]1CCc2ccccc21	5.77%
